Laboratory results published in PMC11954587 (JAC-Antimicrobial Resistance, 2025).
Entries after “also recorded” stand apart in the source; their conditions may differ. Read-outs that look alike come from different tables or passages of the source. Residues, ends and D or L forms follow the SMILES beside them.

Legend:
[1] = cited from earlier work
[2] = patients with bloodstream infections; cited from earlier work
[3] = Adverse events in VAP patients during polymyxin B treatment; format: in vivo, human
epithelial cells = settings: in vitro; cited from earlier work
K. pneumoniae = settings: cited from earlier work
P. aeruginosa strains = settings: animal model, cited from earlier work
[4] = tested on: multi-drug-resistant Gram-negative bacteria; format: in vivo, human; settings: for Microbiology efficacy (TOC): test of cure visit, 14-days post treatment
Summary of the method: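 VAP was diagnosed by positive sputum culture of multi-drug-resistant Gram-negative bacteria plus clinical signs, laboratory tests and CT. Aerosol: 50 mg powder dissolved in 5 mL distilled water, given whole or split into two 25 mg doses, nebulized over 30 min by vibrating mesh device, combined with IV dosing. Outcomes were assessed at end of treatment and test of cure.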

[5] = aerosolized delivery of CMS; cited from earlier work
[6] = four patients during polymyxin B treatment

CC[C@H](C)CCCCC(=O)N[C@@H](CCN)C(=O)N[C@H](C(=O)N[C@@H](CCN)C(=O)N[C@H]1CCNC(=O)[C@H]([C@@H](C)O)NC(=O)[C@H](CCN)NC(=O)[C@H](CCN)NC(=O)[C@H](CC(C)C)NC(=O)[C@@H](Cc2ccccc2)NC(=O)[C@H](CCN)NC1=O)[C@@H](C)O [polymyxin B] (HELM PEPTIDE1{[CC[C@H](C)CCCCC(=O)[*:2]].[Dab].T.[Dab].[Dab].[Dab].[dF].L.[Dab].[Dab].T}$PEPTIDE1,PEPTIDE1,5:R3-11:R2$$$V2.0)
cure and improved rates ([1]; aerosol doses of 50 mg twice a day, VAP patients): 95%
clinical outcome ([1]; inhaled polymyxin B, pneumonia patients): favourable clinical outcome of cure and improvement
elimination half-life [2]: 12.5 ± 3.11 h
Adverse events ([3]; Patient 1, inhalation 25 mg + intravenous 50 mg q12h, 5 d): none
Adverse events ([3]; Patient 2, inhalation 25 mg + intravenous 100 mg q12h, 5 d): none
Adverse events ([3]; Patient 3, inhalation 25 then 50 mg + intravenous 75 mg q12h, 12 d): hyperpigmentation
Adverse events ([3]; Patient 4, inhalation 25 mg + intravenous 75 mg q12h, 11 d): hyperpigmentation
nephrotoxicity [3, 6]: No cases of nephrotoxicity
neurotoxicity [3, 6]: no reports of neurotoxicity
hyperpigmentation (number of patients) ([3]; of four patients): two patients
chest CT imaging ([3]; patients, combined aerosol and intravenous treatment): recovery of chest CT imaging
concentration that induced toxic metabolic response perturbations (epithelial cells): 1000 µM
eradication rate of K. pneumoniae (K. pneumoniae; aerosol 50 mg twice a day (with intravenous), P < 0.003): 92.1%
eradication rate of K. pneumoniae (K. pneumoniae; intravenous treatment alone): 70.1%
maximum ELF concentrations (P. aeruginosa strains; aerosolized): 184.0 ± 35.1 mg/L
lung histopathology (P. aeruginosa strains; at maximum ELF concentrations 184.0 ± 35.1 mg/L): reduced lung inflammation and preserved lung epithelial integrity
Clinical outcome (EOT and TOC) ([4]; Patient 1, CRKP VAP, inhalation 25 mg + intravenous 50 mg q12h, 5 d): improved
Microbiology efficacy (TOC) ([4]; Patient 1, organism found): CRKP
Microbiology efficacy (TOC) ([4]; Patient 2): negative
Note (sputum culture during treatment) ([4]; Patient 3, inhalation 25 mg + intravenous 75 mg q12h): CRKP and CRPA were negative after treatment for 6 days, then Serratia marcescens and Chryseobacterium meningosepticum showed positive
Microbiology efficacy (TOC) ([4]; Patient 3): CRKP and CRPA negative
Clinical outcome (EOT and TOC) ([4]; Patient 4, CRE (E. cloacae) VAP, inhalation 25 mg + intravenous 75 mg q12h, 11 d): improved
Microbiology efficacy (TOC) ([4]; Patient 4): negative
clinical improvement or cure / alleviation of clinical symptoms (patients) ([4]; four VAP patients, aerosolized and intravenous polymyxin B): Three of the patients exhibited alleviation of clinical symptoms; also recorded: three of them reaching clinical improvement or cure
bacterial eradication (patients) ([4]; four VAP patients, aerosolized and intravenous polymyxin B, sputum culture): All four patients achieved bacterial eradication

colistimethate [CMS]
rate of clinical cure (OR) [5]: 1.61
rate of microbiological eradication (OR) [5]: 1.37
